In ChEMBL document CHEMBL4765453, “Phenanthrolinic analogs of quinolones show antibacterial activity against M. tuberculosis” (Eur J Med Chem, 2020):
Converted amounts (≈) assume the structure as drawn.

System: Mycobacterium tuberculosis
Test: Antibacterial activity against Mycobacterium bovis BCG measured after 7 days by resazurin microtiter assay
Assay type: functional
Conditions: variant bovis BCG, 168 h, time 7 day
How it was run: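 Resazurin microtiter assay with two-fold drug dilutions in complete 7H9 broth. Exponential-phase cells are diluted to a final OD600 of 0.005 in 7H9 without Tween. Incubation is 7 days at 37°C, then 0.01% resazurin is added and plates are held 24 h more. MIC is the lowest concentration preventing the blue-to-pink change. Each MIC is determined three times in duplicate experiments.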

Compound | MIC90 [µM]
CCOC(=O)c1cn(CC)c2c(cc([N+](=O)[O-])c3cccnc32)c1=O | 2.5 (≈ 0.853 µg/mL)
CCOC(=O)c1cn(C)c2c(cc([N+](=O)[O-])c3cccnc32)c1=O | 2.35 (≈ 0.769 µg/mL)
Cn1cc(C(=O)O)c(=O)c2cc([N+](=O)[O-])c3cccnc3c21 | 1.4 (≈ 0.419 µg/mL)
CCn1cc(C(=O)O)c(=O)c2cc([N+](=O)[O-])c3cccnc3c21 | 2.67 (≈ 0.836 µg/mL)
CC1COc2c(N3CCN(C)CC3)c(F)cc3c(=O)c(C(=O)O)cn1c23 (stereo unspecified) [OFLOXACIN] | 1.73 (≈ 0.625 µg/mL)
NCC[C@H](O)C(=O)N[C@@H]1C[C@H](N)[C@@H](O[C@H]2O[C@H](CN)[C@@H](O)[C@H](O)[C@H]2O)[C@H](O)[C@H]1O[C@H]1O[C@H](CO)[C@@H](O)[C@H](N)[C@H]1O [AMIKACIN] | 0.46 (≈ 0.269 µg/mL)
